Values joined by “and” are separate entries in the source; they are usually repeats but may differ in a detail not shown here. Equal entries are not always repeated.
Assays:
Format in all cases: toxicity, cell-based
Fibroblast = test: Multiplex assay against human fibroblast
How it was run: (§1)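 On a CQ1 microscope at 37°C and 5% CO2, live cells were imaged after compound addition. They had been stained at seeding with Hoechst33342, BioTracker Green Microtubule Cytoskeleton Dye, MitoTracker Red and Annexin V Alexa Fluor 680. CellPathfinder machine-learning gating assigned cells to Hoechst high-intensity objects or normal cells, normal cells to healthy, pyknosed or fragmented nuclei, and pyknosed cells to mitotic or apoptotic. Tubulin, mitochondrial-mass and membrane-permeability phenotypes are per cents of healthy-nucleus cells.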

U2OS = test: Multiplex assay against U2OS; conditions: human; how it was run: as §1
HEK-293T = test: Multiplex assay against HEK293T; conditions: human; how it was run: as §1
[1] = 12 h, 1 µM, compound concentration 1 uM
[2] = 12 h, 10 µM, compound concentration 10 uM
[3] = 24 h, 1 µM, compound concentration 1 uM
[4] = 24 h, 10 µM, compound concentration 10 uM
[5] = 48 h, 1 µM, compound concentration 1 uM
[6] = 48 h, 10 µM, compound concentration 10 uM

## O=C(NCC(=O)N1CC[C@H](N[C@H]2CC[C@@](O)(c3ccc(-c4ncccn4)cn3)CC2)C1)c1cccc(C(F)(F)F)c1 [PF-4136309]
Fibroblast; [1]
  Population Apoptotic (%): 53% and 22%
  Population Fragmented Nuclei (%): 13% and 25%
  Population Healthy Nuclei (%): 63% and 52%
  Population Hoechst High Intensity Objects (%): 2% and 5%
  Population Mitochondria Different-Phenotype (%): 4% and 7%
  Population Mitotic Cells (%): 46% and 77%
  Population Normal (%): 97% and 94%
  Population Pyknosed Nuclei (%): 23% and 21%
  Population Tubulin-Different-Phenotype (%): 28% and 60%
  Total Cell Count: 142 and 152
Fibroblast; [2]
  Population Apoptotic (%): 60% and 25%
  Population Fragmented Nuclei (%): 18% and 24%
  Population Healthy Nuclei (%): 69% and 52%
  Population Hoechst High Intensity Objects (%): 2% and 5%
  Population Membrane Permeable-Phenotype (%): 0% and 4%
  Population Mitochondria Different-Phenotype (%): 11% and 6%
  Population Mitotic Cells (%): 40% and 75%
  Population Normal (%): 97% and 94%
  Population Pyknosed Nuclei (%): 12% and 23%
  Population Tubulin-Different-Phenotype (%): 46% and 44%
  Total Cell Count: 210 and 128
Fibroblast; [3]
  Population Apoptotic (%): 61% and 45%
  Population Fragmented Nuclei (%): 14% and 33%
  Population Healthy Nuclei (%): 60% and 52%
  Population Hoechst High Intensity Objects (%): 2% and 4%
  Population Mitochondria Different-Phenotype (%): 4% and 1%
  Population Mitotic Cells (%): 38% and 55%
  Population Normal (%): 97% and 95%
  Population Pyknosed Nuclei (%): 25% and 14%
  Population Tubulin-Different-Phenotype (%): 32% and 52%
  Total Cell Count: 139 and 148
Fibroblast; [4]
  Population Apoptotic (%): 36% and 30%
  Population Fragmented Nuclei (%): 15% and 29%
  Population Healthy Nuclei (%): 72% and 48%
  Population Hoechst High Intensity Objects (%): 3% and 2%
  Population Membrane Permeable-Phenotype (%): 0% and 6%
  Population Mitochondria Different-Phenotype (%): 10% and 4%
  Population Mitotic Cells (%): 63% and 70%
  Population Normal (%): 96% and 97%
  Population Pyknosed Nuclei (%): 11% and 22%
  Population Tubulin-Different-Phenotype (%): 34% and 52%
  Total Cell Count: 203 and 139
Fibroblast; [5]
  Population Apoptotic (%): 58% and 50%
  Population Fragmented Nuclei (%): 26% and 36%
  Population Healthy Nuclei (%): 49%
  Population Hoechst High Intensity Objects (%): 2% and 4%
  Population Membrane Permeable-Phenotype (%): 2% and 7%
  Population Mitochondria Different-Phenotype (%): 2% and 4%
  Population Mitotic Cells (%): 41% and 50%
  Population Normal (%): 97% and 95%
  Population Pyknosed Nuclei (%): 24% and 13%
  Population Tubulin-Different-Phenotype (%): 27% and 46%
  Total Cell Count: 149 and 137
Fibroblast; [6]
  Population Apoptotic (%): 47% and 63%
  Population Fragmented Nuclei (%): 18% and 31%
  Population Healthy Nuclei (%): 72% and 52%
  Population Hoechst High Intensity Objects (%): 6%
  Population Membrane Permeable-Phenotype (%): 0% and 6%
  Population Mitochondria Different-Phenotype (%): 15% and 6%
  Population Mitotic Cells (%): 52% and 36%
  Population Normal (%): 93%
  Population Pyknosed Nuclei (%): 9% and 15%
  Population Tubulin-Different-Phenotype (%): 47% and 54%
  Total Cell Count: 195 and 129
U2OS; [1]
  Population Apoptotic (%): 79% and 93%
  Population Fragmented Nuclei (%): 25% and 13%
  Population Healthy Nuclei (%): 64% and 74%
  Population Hoechst High Intensity Objects (%): 1% and 4%
  Population Membrane Permeable-Phenotype (%): 6% and 11%
  Population Mitochondria Different-Phenotype (%): 3% and 5%
  Population Normal (%): 98% and 95%
  Population Pyknosed Nuclei (%): 9% and 12%
  Population Tubulin-Different-Phenotype (%): 4% and 8%
  Total Cell Count: 249 and 138
U2OS; [2]
  Population Apoptotic (%): 68% and 60%
  Population Fragmented Nuclei (%): 25% and 22%
  Population Healthy Nuclei (%): 62% and 66%
  Population Hoechst High Intensity Objects (%): 4% and 1%
  Population Membrane Permeable-Phenotype (%): 15% and 25%
  Population Mitochondria Different-Phenotype (%): 4% and 10%
  Population Mitotic Cells (%): 31% and 40%
  Population Normal (%): 95% and 98%
  Population Pyknosed Nuclei (%): 12% and 11%
  Population Tubulin-Different-Phenotype (%): 9% and 11%
  Total Cell Count: 242 and 90
U2OS; [3]
  Population Apoptotic (%): 80% and 91%
  Population Fragmented Nuclei (%): 22% and 16%
  Population Healthy Nuclei (%): 69% and 76%
  Population Hoechst High Intensity Objects (%): 1% and 3%
  Population Membrane Permeable-Phenotype (%): 4% and 5%
  Population Mitochondria Different-Phenotype (%): 2% and 4%
  Population Mitotic Cells (%): 20% and 8%
  Population Normal (%): 98% and 96%
  Population Pyknosed Nuclei (%): 8% and 7%
  Population Tubulin-Different-Phenotype (%): 2%
  Total Cell Count: 304 and 169
U2OS; [4]
  Population Apoptotic (%): 83% and 75%
  Population Fragmented Nuclei (%): 23% and 21%
  Population Healthy Nuclei (%): 62% and 70%
  Population Hoechst High Intensity Objects (%): 3% and 0%
  Population Membrane Permeable-Phenotype (%): 10% and 15%
  Population Mitochondria Different-Phenotype (%): 3% and 11%
  Population Mitotic Cells (%): 16% and 25%
  Population Normal (%): 96% and 99%
  Population Pyknosed Nuclei (%): 13% and 7%
  Population Tubulin-Different-Phenotype (%): 3% and 7%
  Total Cell Count: 271 and 102
U2OS; [5]
  Population Apoptotic (%): 87% and 96%
  Population Fragmented Nuclei (%): 14% and 12%
  Population Healthy Nuclei (%): 74% and 75%
  Population Hoechst High Intensity Objects (%): 2% and 3%
  Population Membrane Permeable-Phenotype (%): 4% and 6%
  Population Mitochondria Different-Phenotype (%): 3%
  Population Mitotic Cells (%): 12% and 4%
  Population Normal (%): 97% and 96%
  Population Pyknosed Nuclei (%): 11%
  Population Tubulin-Different-Phenotype (%): 3% and 4%
  Total Cell Count: 443 and 224
U2OS; [6]
  Population Apoptotic (%): 69% and 92%
  Population Fragmented Nuclei (%): 22% and 20%
  Population Healthy Nuclei (%): 61% and 60%
  Population Hoechst High Intensity Objects (%): 4% and 0%
  Population Membrane Permeable-Phenotype (%): 9% and 15%
  Population Mitochondria Different-Phenotype (%): 5% and 8%
  Population Normal (%): 95% and 100%
  Population Pyknosed Nuclei (%): 15% and 18%
  Population Tubulin-Different-Phenotype (%): 4%
  Total Cell Count: 360 and 138
HEK-293T; [1]
  Population Apoptotic (%): 44% and 34%
  Population Fragmented Nuclei (%): 6% and 5%
  Population Healthy Nuclei (%): 80%
  Population Hoechst High Intensity Objects (%): 4% and 6%
  Population Membrane Permeable-Phenotype (%): 0%
  Population Mitochondria Different-Phenotype (%): 41% and 56%
  Population Mitotic Cells (%): 56% and 66%
  Population Normal (%): 95% and 93%
  Population Pyknosed Nuclei (%): 13%
  Population Tubulin-Different-Phenotype (%): 32% and 15%
  Total Cell Count: 393 and 389
HEK-293T; [2]
  Population Apoptotic (%): 39% and 48%
  Population Fragmented Nuclei (%): 7% and 3%
  Population Healthy Nuclei (%): 76% and 81%
  Population Hoechst High Intensity Objects (%): 7% and 6%
  Population Membrane Permeable-Phenotype (%): 0%
  Population Mitochondria Different-Phenotype (%): 53% and 75%
  Population Mitotic Cells (%): 60% and 51%
  Population Normal (%): 92% and 93%
  Population Pyknosed Nuclei (%): 15% and 14%
  Population Tubulin-Different-Phenotype (%): 55% and 45%
  Total Cell Count: 358 and 295
HEK-293T; [3]
  Population Apoptotic (%): 25% and 39%
  Population Fragmented Nuclei (%): 10% and 8%
  Population Healthy Nuclei (%): 80%
  Population Hoechst High Intensity Objects (%): 2% and 5%
  Population Membrane Permeable-Phenotype (%): 0%
  Population Mitochondria Different-Phenotype (%): 26% and 31%
  Population Mitotic Cells (%): 74% and 60%
  Population Normal (%): 97% and 94%
  Population Pyknosed Nuclei (%): 9% and 11%
  Population Tubulin-Different-Phenotype (%): 15% and 13%
  Total Cell Count: 561 and 485
HEK-293T; [4]
  Population Apoptotic (%): 35% and 57%
  Population Fragmented Nuclei (%): 10% and 8%
  Population Healthy Nuclei (%): 73% and 80%
  Population Hoechst High Intensity Objects (%): 7% and 5%
  Population Membrane Permeable-Phenotype (%): 1% and 0%
  Population Mitochondria Different-Phenotype (%): 39% and 54%
  Population Mitotic Cells (%): 64% and 42%
  Population Normal (%): 92% and 94%
  Population Pyknosed Nuclei (%): 16% and 11%
  Population Tubulin-Different-Phenotype (%): 36% and 27%
  Total Cell Count: 450 and 384
HEK-293T; [5]
  Population Apoptotic (%): 18% and 27%
  Population Fragmented Nuclei (%): 16%
  Population Healthy Nuclei (%): 78% and 77%
  Population Hoechst High Intensity Objects (%): 0% and 2%
  Population Membrane Permeable-Phenotype (%): 1% and 0%
  Population Mitochondria Different-Phenotype (%): 14% and 16%
  Population Mitotic Cells (%): 81% and 72%
  Population Normal (%): 99% and 97%
  Population Pyknosed Nuclei (%): 4% and 5%
  Population Tubulin-Different-Phenotype (%): 9% and 11%
  Total Cell Count: 1007 and 907
HEK-293T; [6]
  Population Apoptotic (%): 31% and 43%
  Population Fragmented Nuclei (%): 13% and 11%
  Population Healthy Nuclei (%): 75% and 79%
  Population Hoechst High Intensity Objects (%): 5% and 4%
  Population Membrane Permeable-Phenotype (%): 0%
  Population Mitochondria Different-Phenotype (%): 34% and 46%
  Population Mitotic Cells (%): 68% and 56%
  Population Normal (%): 94% and 95%
  Population Pyknosed Nuclei (%): 11% and 8%
  Population Tubulin-Different-Phenotype (%): 23% and 30%
  Total Cell Count: 636 and 468

Source: ChEMBL document CHEMBL5724801, “EUbOPEN Chemogenomics Library - Multiplex” (2024)
